Assay results from ChEMBL document CHEMBL1125426, “Muscarinic receptor subtype specificity of (N,N-dialkylamino)alkyl 2-cyclohexyl-2-phenylpropionates: cylexphenes (cyclohexyl-substituted aprophen analogues)” (J Med Chem, 1992).

Tests used:
[1] = Selectivity index is defined as the ratio of Ki value for m3 receptor / Ki value for M4 receptor
[2] = target: T1, Muscarinic acetylcholine receptor M1 (Homo sapiens, UniProt P11229); assay: Antimuscarinic potency and subset specificity was characterised by its inhibition of the [3H]NMS Binding to Muscarinic acetylcholine receptor M1 subtype
T1 sequence (P11229 whole entry): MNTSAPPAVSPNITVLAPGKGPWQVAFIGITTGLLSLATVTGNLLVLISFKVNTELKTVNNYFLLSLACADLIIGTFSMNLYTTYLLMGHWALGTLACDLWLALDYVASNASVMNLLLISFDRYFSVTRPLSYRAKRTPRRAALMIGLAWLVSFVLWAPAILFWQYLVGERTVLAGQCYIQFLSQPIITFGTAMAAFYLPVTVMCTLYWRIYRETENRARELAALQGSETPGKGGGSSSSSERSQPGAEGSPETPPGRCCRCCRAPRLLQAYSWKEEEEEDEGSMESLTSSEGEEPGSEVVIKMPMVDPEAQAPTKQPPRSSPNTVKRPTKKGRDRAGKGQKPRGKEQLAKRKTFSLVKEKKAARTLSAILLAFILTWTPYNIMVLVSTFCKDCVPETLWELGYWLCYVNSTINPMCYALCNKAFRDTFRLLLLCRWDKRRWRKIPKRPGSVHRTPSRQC
Summary of the method: (§1)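 Membranes, by hypotonic lysis (2 mM Tris-HCl pH 7.2, 1 mM EDTA) and 50000g spins, from A9 L cells stably carrying cloned brain m1 or m3, heart (M2) or NG108-15 cells (M4). 150-300 µg protein incubated 60 min at 37 °C in PBS pH 7.2 with 0.5 nM [3H]NMS and varied compound levels. Filtration and scintillation counting. Nonspecific binding taken with 1 µM atropine. Ki from LIGAND with KD 235 (m1), 426 (M2), 164 (m3), 144 (M4) pM. Three to six experiments.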

[3] = target: T2, Muscarinic acetylcholine receptor M3 (Homo sapiens, UniProt P20309); assay: Antimuscarinic potency and subset specificity was characterised by its inhibition of the [3H]NMS Binding to Muscarinic acetylcholine receptor M3 subtype
T2 sequence (P20309 whole entry): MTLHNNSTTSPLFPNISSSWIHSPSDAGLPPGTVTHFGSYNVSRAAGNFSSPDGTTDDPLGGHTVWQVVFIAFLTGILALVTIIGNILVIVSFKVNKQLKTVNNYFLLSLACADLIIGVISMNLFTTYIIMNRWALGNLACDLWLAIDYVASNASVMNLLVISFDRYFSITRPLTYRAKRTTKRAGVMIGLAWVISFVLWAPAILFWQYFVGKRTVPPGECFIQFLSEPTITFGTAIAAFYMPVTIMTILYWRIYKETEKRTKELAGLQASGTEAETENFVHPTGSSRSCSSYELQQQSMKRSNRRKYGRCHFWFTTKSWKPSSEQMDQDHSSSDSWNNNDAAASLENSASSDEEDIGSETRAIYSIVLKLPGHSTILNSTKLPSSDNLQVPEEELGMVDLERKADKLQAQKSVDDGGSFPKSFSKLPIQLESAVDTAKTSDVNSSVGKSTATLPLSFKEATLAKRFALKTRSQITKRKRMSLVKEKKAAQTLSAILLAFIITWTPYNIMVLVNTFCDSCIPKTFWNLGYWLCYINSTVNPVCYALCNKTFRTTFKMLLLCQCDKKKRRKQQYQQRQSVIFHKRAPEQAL
Summary of the method: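 Membranes from A9 L cells stably transfected with cloned m3 receptor (brain library), lysed in 2 mM Tris-HCl pH 7.2/1 mM EDTA, centrifuged 50000g. 150-300 µg protein incubated 60 min, 37 °C with 0.5 nM [3H]NMS plus varied compound concentrations in PBS pH 7.2; filtration, scintillation counting. Nonspecific binding: 1 µM atropine. Ki via LIGAND using KD 164 pM; mean of 3-6 experiments ± SD.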

[4] = Selectivity ratio relative to atropine is [(atropine IC50 value for pancreas)/(compound IC50 value for pancreas)] / [(atropine KB value for ileum) /(compound KB value for ileum)]; type: tissue-based
Summary of the method: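 Rat pancreatic acini from male Sprague-Dawley rats, collagenase digested, exposed to 10^-5 M carbachol with varied compound levels. […] Ileum KB comes from Schild plots on male guinea pig distal ileum at 37 °C, ACh-induced isometric contraction, compound added 30 s before ACh. Ratio as printed, referenced to atropine.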

[5] = target: T3, Muscarinic acetylcholine receptor M2 (Homo sapiens, UniProt P08172); assay: Antimuscarinic potency and subset specificity was characterised by its inhibition of the [3H]NMS Binding to Muscarinic acetylcholine receptor M2 subtype; summary of the method: as §1
T3 sequence (P08172 whole entry): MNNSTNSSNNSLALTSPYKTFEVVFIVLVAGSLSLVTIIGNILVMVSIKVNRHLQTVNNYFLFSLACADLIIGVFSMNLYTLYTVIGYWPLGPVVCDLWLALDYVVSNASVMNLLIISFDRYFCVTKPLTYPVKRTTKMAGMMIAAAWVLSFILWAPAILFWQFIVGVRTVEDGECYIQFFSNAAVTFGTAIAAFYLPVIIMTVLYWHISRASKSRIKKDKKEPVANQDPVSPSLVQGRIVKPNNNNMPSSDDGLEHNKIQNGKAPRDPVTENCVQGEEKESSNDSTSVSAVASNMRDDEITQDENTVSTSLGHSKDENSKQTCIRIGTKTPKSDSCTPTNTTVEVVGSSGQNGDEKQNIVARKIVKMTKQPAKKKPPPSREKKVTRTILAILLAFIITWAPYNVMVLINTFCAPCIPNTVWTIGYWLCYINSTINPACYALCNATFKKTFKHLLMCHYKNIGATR

[6] = target: Muscarinic acetylcholine receptor M1 and M3 (Homo sapiens) (UniProt P20309+P11229); assay: Selectivity index is defined as the ratio of Ki value for m1 receptor / Ki value for m3 receptor; type: protein assay
Muscarinic acetylcholine receptor M1 and M3 (Homo sapiens), sequence (P20309 whole entry, looked up, one chain of several): as the sequence (P20309 whole entry) above

[7] = target: T4, Muscarinic acetylcholine receptor M4 (Homo sapiens, UniProt P08173); assay: Antimuscarinic potency and subset specificity was characterised by its inhibition of the [3H]NMS Binding to Muscarinic acetylcholine receptor M4 subtype; summary of the method: as §1
T4 sequence (P08173 whole entry): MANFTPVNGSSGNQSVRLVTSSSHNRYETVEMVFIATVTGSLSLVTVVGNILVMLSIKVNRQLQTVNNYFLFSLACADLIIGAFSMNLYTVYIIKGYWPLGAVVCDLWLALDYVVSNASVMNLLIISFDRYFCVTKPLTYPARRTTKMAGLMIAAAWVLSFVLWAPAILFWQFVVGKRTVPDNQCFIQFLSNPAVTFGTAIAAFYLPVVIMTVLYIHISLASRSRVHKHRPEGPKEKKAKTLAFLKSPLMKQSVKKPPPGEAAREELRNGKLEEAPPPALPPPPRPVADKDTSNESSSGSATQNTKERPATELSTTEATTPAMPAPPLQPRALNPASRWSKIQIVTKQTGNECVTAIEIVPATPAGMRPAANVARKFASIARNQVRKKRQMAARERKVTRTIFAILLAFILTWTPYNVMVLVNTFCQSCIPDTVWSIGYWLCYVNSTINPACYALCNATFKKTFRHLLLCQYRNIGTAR

[8] = target: T3, Muscarinic acetylcholine receptor M2; assay: Antimuscarinic potency and subset specificity was characterised by inhibition of the [3H]NMS Binding to Muscarinic acetylcholine receptor M2 subtype; summary of the method: as §1
[9] = target: T1, Muscarinic acetylcholine receptor M1; assay: Antimuscarinic potency and subset specificity was characterised by inhibition of the [3H]NMS Binding to Muscarinic acetylcholine receptor M1 subtype; summary of the method: as §1
[10] = target: T2, Muscarinic acetylcholine receptor M3; assay: Antimuscarinic potency and subset specificity was characterised by its inhibition of the [3H]NMS Muscarinic acetylcholine receptor M3 subtype; summary of the method: as §1

Ki [3] [µM]	Structure (SMILES)	Selectivity ratio [1]	Ki [2] [µM]	Selectivity [4]	Ki [5] [µM]	Selectivity ratio [6]	Ki [7] [µM]	Ki [8] [µM]	Ki [9] [µM]	Ki [10] [µM]
	CCN(CC)CCOC(=O)C(C)(c1ccccc1)c1ccccc1 [APROFENE]						0.0074	0.0093	0.0021	
0.16	CCN(CC)CCCCOC(=O)C(C)(c1ccccc1)C1CCCCC1 (centres undefined)		0.111		0.248		0.209			
0.178	CCN(CC)CCCCCOC(=O)C(C)(c1ccccc1)C1CCCCC1 (centres undefined)	1	0.298	11.5	0.246	0.6	0.173			
	CCN(CC)CCOC(=O)C(C)(c1ccccc1)C1CCCCC1 (centres undefined)	1.9	0.004	16.7	0.0234	2.5	0.0185			0.0099
0.0312	CN(C)CCCCOC(=O)C(C)(c1ccccc1)C1CCCCC1 (centres undefined)		0.0407		0.258		0.0656			

Structure (SMILES)	Ki [3] [µM]	Selectivity ratio [1]	Ki [2] [µM]	Selectivity [4]	Ki [5] [µM]	Selectivity ratio [6]	Ki [7] [µM]	Ki [8] [µM]	Ki [9] [µM]	Ki [10] [µM]
CN(C)CCCOC(=O)C(C)(c1ccccc1)C1CCCCC1 (centres undefined)	0.0017	0.9	0.0019	30.8	0.0269	0.9	0.0015			
CCN(CC)CCCOC(=O)C(C)(c1ccccc1)C1CCCCC1 (centres undefined)	0.004	1.2	0.0029	19.1	0.0197	1.4	0.0046			
